According to ChEMBL document CHEMBL1153584 (Eur J Med Chem, 2009):
Converted amounts (≈) assume the structure as drawn.

What was measured:
Type in all cases: functional, cell-based
A549 = assay: Anticancer activity against human A549 cells after 72 hrs by sulforhodamine B assay; details: A549, 72 h
SK-OV-3 = assay: Anticancer activity against human SKOV3 cells after 72 hrs by sulforhodamine B assay; details: SK-OV-3, 72 h
Procedure, shortened: (§1)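 Cells kept in RPMI 1640 with 10% FBS and passaged with trypsin-EDTA. Seeded at 1-2 × 10^4 cells/well and grown 24 h, then given compounds dissolved in culture medium, in triplicate. Exposure 48 h at 37 °C in 5% CO2. Fixed with cold 10% TCA, stained with 0.4% SRB in 1% acetic acid, dye solubilized in 10 mM Tris base (pH 10.5), absorbance read at 520 nm. IC50 is the concentration giving 50% inhibition.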

SK-MEL-2 = assay: Anticancer activity against human SK-MEL-2 cells after 72 hrs by sulforhodamine B assay; details: SK-MEL-2, 72 h; procedure, shortened: as §1
XF498 = assay: Anticancer activity against human XF498 cells after 72 hrs by sulforhodamine B assay; details: XF498, 72 h; procedure, shortened: as §1
HCT-15 = assay: Anticancer activity against human HCT15 cells after 72 hrs by sulforhodamine B assay; details: HCT-15, 72 h; procedure, shortened: as §1

| IC50 (A549) [µg/mL] | IC50 (SK-OV-3) [µg/mL] | IC50 (SK-MEL-2) [µg/mL] | IC50 (XF498) [µg/mL] | IC50 (HCT-15) [µg/mL] | Structure (SMILES) |
| --- | --- | --- | --- | --- | --- |
| 0.06 (≈ 0.0971 µM) | 0.03 (≈ 0.0486 µM) | 0.03 (≈ 0.0486 µM) | 0.06 (≈ 0.0971 µM) | 0.02 (≈ 0.0324 µM) | CC1CCN(C(=O)CCCC[C@@H](C)O[C@@H]2O[C@@H](C)[C@H](O[C@@H]3O[C@@H](C)[C@H](O)C[C@H]3O)C[C@H]2O[C@@H]2O[C@@H](C)[C@H](O)C[C@H]2O)CC1 |
| 0.07 (≈ 0.101 µM) | 0.07 (≈ 0.101 µM) | 0.09 (≈ 0.13 µM) | 0.05 (≈ 0.0724 µM) | 0.02 (≈ 0.029 µM) | C[C@H](CCCCC(=O)Nc1cccc(Br)c1)O[C@@H]1O[C@@H](C)[C@H](O[C@@H]2O[C@@H](C)[C@H](O)C[C@H]2O)C[C@H]1O[C@@H]1O[C@@H](C)[C@H](O)C[C@H]1O |
| 0.64 (≈ 1.14 µM) | 0.32 (≈ 0.571 µM) | 0.33 (≈ 0.588 µM) | 0.43 (≈ 0.767 µM) | 0.53 (≈ 0.945 µM) | CCCCCC[C@H](CCCCCCCCCCC(=O)O)O[C@@H]1O[C@@H](C)[C@H](O[C@@H]2O[C@@H](C)[C@H](O)C[C@H]2O)C[C@H]1O |
| 0.76 (≈ 1.42 µM) | 0.14 (≈ 0.262 µM) | 0.65 (≈ 1.22 µM) | 0.65 (≈ 1.22 µM) | 0.21 (≈ 0.393 µM) | C[C@H](CCCCC1CO1)O[C@@H]1O[C@@H](C)[C@H](O[C@@H]2O[C@@H](C)[C@H](O)C[C@H]2O)C[C@H]1O[C@@H]1O[C@@H](C)[C@H](O)C[C@H]1O (some centres undefined) |
| 0.78 (≈ 1.4 µM) | 0.73 (≈ 1.31 µM) | 0.43 (≈ 0.77 µM) | 0.45 (≈ 0.805 µM) | 0.21 (≈ 0.376 µM) | CCCCCC[C@@H](C)O[C@@H]1O[C@@H](C)[C@H](O)C[C@H]1O[C@@H]1O[C@@H](C)[C@H](OC(=O)CCCC)C[C@H]1OC(=O)CCCC |
| 0.08 (≈ 0.13 µM) | 0.01 (≈ 0.0162 µM) | 0.04 (≈ 0.065 µM) | 0.07 (≈ 0.114 µM) | 0.06 (≈ 0.0974 µM) | C[C@H](CCCCC(=O)NCc1ccco1)O[C@@H]1O[C@@H](C)[C@H](O[C@@H]2O[C@@H](C)[C@H](O)C[C@H]2O)C[C@H]1O[C@@H]1O[C@@H](C)[C@H](O)C[C@H]1O |
| 0.24 (≈ 0.427 µM) | 0.14 (≈ 0.249 µM) | 0.33 (≈ 0.588 µM) | 0.43 (≈ 0.766 µM) | 0.14 (≈ 0.249 µM) | C[C@H](CCCCCCN=[N+]=[N-])O[C@@H]1O[C@@H](C)[C@H](O[C@@H]2O[C@@H](C)[C@H](O)C[C@H]2O)C[C@H]1O[C@@H]1O[C@@H](C)[C@H](O)C[C@H]1O |
| 0.12 (≈ 0.17 µM) | 0.24 (≈ 0.34 µM) | 0.32 (≈ 0.454 µM) | 0.32 (≈ 0.454 µM) | 0.1 (≈ 0.142 µM) | CCCCCC[C@H](CCCCCCCCCCC(=O)OC)O[C@@H]1O[C@@H](C)[C@H](O[C@@H]2O[C@@H](C)[C@H](O)C[C@H]2O)C[C@H]1O[C@@H]1O[C@@H](C)[C@H](O)C[C@H]1O |
| 0.13 (≈ 0.236 µM) | 0.14 (≈ 0.254 µM) | 0.41 (≈ 0.745 µM) | 0.19 (≈ 0.345 µM) | 0.21 (≈ 0.381 µM) | COC(=O)CCCC[C@@H](C)O[C@@H]1O[C@@H](C)[C@H](O[C@@H]2O[C@@H](C)[C@H](O)C[C@H]2O)C[C@H]1O[C@@H]1O[C@@H](C)[C@H](O)C[C@H]1O |
| 0.12 (≈ 0.335 µM) | 0.31 (≈ 0.865 µM) | 0.22 (≈ 0.614 µM) | 0.15 (≈ 0.418 µM) | 0.12 (≈ 0.335 µM) | C=CCCCCOC(=O)CCCC[C@@H](C)O[C@@H]1O[C@@H](C)[C@H](O)C[C@H]1O |
| 0.03 (≈ 0.109 µM) | 0.02 (≈ 0.0724 µM) | 0.07 (≈ 0.253 µM) | 0.09 (≈ 0.326 µM) | 0.05 (≈ 0.181 µM) | C[C@H](CCCCC(=O)O)O[C@@H]1O[C@@H](C)[C@H](O)C[C@H]1O [DAUMONE] |

Second part, the compound before the results:

| Structure (SMILES) | IC50 (A549) [µg/mL] | IC50 (SK-OV-3) [µg/mL] | IC50 (SK-MEL-2) [µg/mL] | IC50 (XF498) [µg/mL] | IC50 (HCT-15) [µg/mL] |
| --- | --- | --- | --- | --- | --- |
| C[C@@H]1O[C@H]2O[C@@H](C)CCCCCCCCC(=O)O[C@@H]3C[C@@H](O)[C@@H](O[C@H]3C)O[C@@H]2C[C@H]1O | 0.63 (≈ 1.42 µM) | 0.73 (≈ 1.64 µM) | 0.33 (≈ 0.742 µM) | 0.34 (≈ 0.765 µM) | 0.65 (≈ 1.46 µM) |
| C[C@H](CCCCC(=O)NCCCN1CCCC1=O)O[C@@H]1O[C@@H](C)[C@H](O)C[C@H]1O | 0.76 (≈ 1.9 µM) | 0.65 (≈ 1.62 µM) | 0.33 (≈ 0.824 µM) | 0.25 (≈ 0.624 µM) | 0.54 (≈ 1.35 µM) |
| C[C@H](CCCCC(=O)OCc1cccc(Oc2ccccc2)c1)O[C@@H]1O[C@@H](C)[C@H](O)C[C@H]1O | 0.24 (≈ 0.523 µM) | 0.54 (≈ 1.18 µM) | 0.13 (≈ 0.284 µM) | 0.52 (≈ 1.13 µM) | 0.75 (≈ 1.64 µM) |
| CCc1ccc(NC(=O)CCCC[C@@H](C)O[C@@H]2O[C@@H](C)[C@H](O)C[C@H]2O)cc1 | 0.34 (≈ 0.896 µM) | 0.24 (≈ 0.632 µM) | 0.11 (≈ 0.29 µM) | 0.25 (≈ 0.659 µM) | 0.2 (≈ 0.527 µM) |
| C[C@@H]1CCCCCCCCC(=O)O[C@@H]2C[C@@H](O)[C@H](C)O[C@H]2O[C@@H]2C[C@@H](O)[C@H](C)O[C@H]2O1 | 0.57 (≈ 1.28 µM) | 0.14 (≈ 0.315 µM) | 0.44 (≈ 0.99 µM) | 0.43 (≈ 0.967 µM) | 0.54 (≈ 1.21 µM) |
| C=CCN1CCN(C(=O)CCCC[C@@H](C)O[C@@H]2O[C@@H](C)[C@H](O)C[C@H]2O)CC1 | 0.54 (≈ 1.4 µM) | 0.32 (≈ 0.832 µM) | 0.53 (≈ 1.38 µM) | 0.62 (≈ 1.61 µM) | 0.34 (≈ 0.884 µM) |
| CCCCCCCCCCCCCCNC(=O)CCCC[C@@H](C)O[C@@H]1O[C@@H](C)[C@H](O)C[C@H]1O | 0.16 (≈ 0.339 µM) | 0.24 (≈ 0.509 µM) | 0.11 (≈ 0.233 µM) | 0.42 (≈ 0.89 µM) | 0.31 (≈ 0.657 µM) |
| COc1cccc2c1C(=O)c1c(O)c3c(c(O)c1C2=O)C[C@@](O)(C(=O)CO)C[C@@H]3O[C@H]1C[C@H](N)[C@H](O)[C@H](C)O1 [DOXORUBICIN] |  | 0.024 (≈ 0.0442 µM) | 0.015 (≈ 0.0276 µM) | 0.19 (≈ 0.35 µM) | 0.02 (≈ 0.0368 µM) |
